Measured values taken from ChEMBL document CHEMBL3751707, “Silicon Incorporated Morpholine Antifungals: Design, Synthesis, and Biological Evaluation” (ACS Med Chem Lett, 2015).
In brackets after ≈: the same amount, converted by molar mass.

What was measured:
Cryptococcus neoformans [1] = assay: Antifungal activity against Cryptococcus neoformans ATCC 34664 after 24 to 36 hrs by broth microdilution method; assay type: functional, organism-based
Summary of the method: (§1)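 CLSI broth microdilution against yeasts (M27-A3) and filamentous fungi (M38-A2). Read-outs: IC50 (concentration giving 50% growth inhibition), MIC, and MFC (minimum fungicidal concentration), all in μg/mL. Assay done twice in triplicate.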

Nakaseomyces glabratus [2] = assay: Antifungal activity against Candida glabrata NCYC 388 after 72 hrs by broth microdilution method; assay type: functional; conditions: NCYC 388, 72 h; summary of the method: as §1
Candida tropicalis [3] = assay: Antifungal activity against Candida tropicalis ATCC 750 after 24 to 36 hrs by broth microdilution method; assay type: functional, organism-based; summary of the method: as §1
Aspergillus niger [4] = assay: Antifungal activity against Aspergillus niger ATCC 10578 after 48 hrs by broth microdilution method; assay type: functional, organism-based; conditions: ATCC 10578, 48 h; summary of the method: as §1
HEK293 = assay: Cytotoxicity against HEK293 cells after 24 hrs by MTT assay; assay type: cell-based; conditions: Homo sapiens, HEK293, 24 h
[5] = Toxicity in human RBC assessed as partial hemolysis at 256 ug/ml; assay type: cell-based; conditions: erythrocyte
Candida albicans [6] = assay: Antifungal activity against Candida albicans ATCC 10231 after 72 hrs by broth microdilution method; assay type: functional; conditions: ATCC 10231, 72 h; summary of the method: as §1
Candida albicans [7] = assay: Antifungal activity against Candida albicans ATCC 24433 after 72 hrs by broth microdilution method; assay type: functional; conditions: ATCC 24433, 72 h; summary of the method: as §1
Nakaseomyces glabratus [8] = assay: Antifungal activity against Candida glabrata NCYC 388 after 24 to 36 hrs by broth microdilution method; assay type: functional, organism-based; summary of the method: as §1
[9] = Toxicity in human RBC assessed as hemolysis upto 128 ug/ml; assay type: cell-based; conditions: erythrocyte
Candida albicans [10] = assay: Antifungal activity against Candida albicans ATCC 10231 after 24 to 36 hrs by broth microdilution method; assay type: functional, organism-based; summary of the method: as §1
Cryptococcus neoformans [11] = assay: Antifungal activity against Cryptococcus neoformans ATCC 34664 after 72 hrs by broth microdilution method; assay type: functional; conditions: ATCC 34664, 72 h; summary of the method: as §1
Aspergillus niger [12] = assay: Antifungal activity against Aspergillus niger ATCC 10578 after 72 hrs by broth microdilution method; assay type: functional; conditions: ATCC 10578, 72 h; summary of the method: as §1
Candida tropicalis [13] = assay: Antifungal activity against Candida tropicalis ATCC 750 after 72 hrs by broth microdilution method; assay type: functional; conditions: ATCC 750, 72 h; summary of the method: as §1
Candida albicans [14] = assay: Antifungal activity against Candida albicans ATCC 24433 after 24 to 36 hrs by broth microdilution method; assay type: functional, organism-based; summary of the method: as §1
Candida albicans [15] = assay: Effect on sterol profile of Candida albicans ATCC 24433 assessed as cholesta-5,24-dien-3-ol level at 0.125 ug/ml for 24 hrs by spectrophotometry (reference value: 3.58 +/- 0.52 %); assay type: functional
Summary of the method: (§2)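 C. albicans ATCC 24433 grown with subinhibitory (<MIC) compound concentrations. Cellular sterols extracted. Sterol content read spectrophotometrically by scan at 230–300 nm, and individual intermediates quantified by GC–MS. Values are average % of total sterols from two experiments, with standard error of the mean.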

Candida albicans [16] = assay: Effect on sterol profile of Candida albicans ATCC 24433 assessed as cholesta-5,24-dien-3-ol level at 0.25 ug/ml for 24 hrs by spectrophotometry (reference value: 3.58 +/- 0.52 %); assay type: functional; conditions: in the assay text read “by GC-MS” for “by spectrophotometry”; summary of the method: as §2
Candida albicans [17] = assay: Effect on sterol profile of Candida albicans ATCC 24433 assessed as squalene level at 0.125 ug/ml for 24 hrs by spectrophotometry (reference value: 7.17 +/- 0.35 %); assay type: functional; summary of the method: as §2
Candida albicans [18] = assay: Effect on sterol profile of Candida albicans ATCC 24433 assessed as cholesta-8,24-dien-3-ol,4-methyl-(3a',4a') level at 0.125 ug/ml for 24 hrs by spectrophotometry (reference value: 7.19 +/- 0.65 %); assay type: functional; summary of the method: as §2
Candida albicans [19] = assay: Effect on sterol profile of Candida albicans ATCC 24433 assessed as squalene level at 0.25 ug/ml for 24 hrs by spectrophotometry (reference value: 7.17 +/- 0.35 %); assay type: functional; summary of the method: as §2
Candida albicans [20] = assay: Effect on sterol profile of Candida albicans ATCC 24433 assessed as ergosterol level at 0.25 ug/ml for 24 hrs by spectrophotometry (reference value: 73.34 +/- 2.53 %); assay type: functional; conditions: in the assay text read “by GC-MS” for “by spectrophotometry”; summary of the method: as §2
[21] = Metabolic stability in mouse liver microsomes after 30 mins by LC-MS/MS analysis; assay type: ADME; conditions: read-out: Stability
Summary of the method: (§3)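 Test compounds were incubated 30 min with liver microsomes (human or mouse, per line), and values are reported as % metabolic stability after 30 min.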

Candida albicans [22] = assay: Effect on sterol profile of Candida albicans ATCC 24433 assessed as cholesta-8,24-dien-3-ol,4-methyl-(3a',4a') level at 0.25 ug/ml for 24 hrs by spectrophotometry (reference value: 7.19 +/- 0.65 %); assay type: functional; conditions: in the assay text read “by GC-MS” for “by spectrophotometry”; summary of the method: as §2
Candida albicans [23] = assay: Effect on sterol profile of Candida albicans ATCC 24433 assessed as ergosterol level at 0.25 ug/ml for 24 hrs by spectrophotometry; assay type: functional; conditions: in the assay text read “ergostenol level” for “ergosterol level”; summary of the method: as §2
Candida albicans [24] = assay: Effect on sterol profile of Candida albicans ATCC 24433 assessed as ergosterol level at 0.125 ug/ml for 24 hrs by spectrophotometry; assay type: functional; conditions: in the assay text read “ergostenol level” for “ergosterol level”; summary of the method: as §2
Candida albicans [25] = assay: Effect on sterol profile of Candida albicans ATCC 24433 assessed as ignosterol level at 0.125 ug/ml for 24 hrs by spectrophotometry; assay type: functional; summary of the method: as §2
Candida albicans [26] = assay: Effect on sterol profile of Candida albicans ATCC 24433 assessed as ergosterol level at 0.125 ug/ml for 24 hrs by spectrophotometry (reference value: 73.34 +/- 2.53 %); assay type: functional; summary of the method: as §2
Candida albicans [27] = assay: Effect on sterol profile of Candida albicans ATCC 24433 assessed as ignosterol level at 0.25 ug/ml for 24 hrs by spectrophotometry; assay type: functional; conditions: in the assay text read “by GC-MS” for “by spectrophotometry”; summary of the method: as §2
[28] = Metabolic stability in human liver microsomes after 30 mins by LC-MS/MS analysis; assay type: ADME; conditions: read-out: Stability; summary of the method: as §3
Candida albicans [29] = assay: Effect on sterol profile of Candida albicans ATCC 24433 assessed as lichesterol level at 0.125 ug/ml for 24 hrs by spectrophotometry; assay type: functional; summary of the method: as §2
[30] = Toxicity in human RBC assessed as hemolysis at 512 ug/ml; assay type: cell-based, Erythrocyte; conditions: red blood cells, read-out: Activity
Candida albicans [31] = assay: Effect on sterol profile of Candida albicans ATCC 24433 assessed as ergosta-7,22-dien-3-ol,(3a'22E) level at 0.25 ug/ml for 24 hrs by spectrophotometry; assay type: functional; conditions: in the assay text read “by GC-MS” for “by spectrophotometry”; summary of the method: as §2
Candida albicans [32] = assay: Effect on sterol profile of Candida albicans ATCC 24433 assessed as lichesterol level at 0.25 ug/ml for 24 hrs by spectrophotometry; assay type: functional; conditions: in the assay text read “by GC-MS” for “by spectrophotometry”; summary of the method: as §2
Candida albicans [33] = assay: Effect on sterol profile of Candida albicans ATCC 24433 assessed as ergosta-7,22-dien-3-ol,(3a'22E) level at 0.125 ug/ml for 24 hrs by spectrophotometry; assay type: functional; summary of the method: as §2

IC50 (Cryptococcus neoformans [1]) [µg/mL] | MIC (Cryptococcus neoformans [1]) [µg/mL] | IC50 (Candida tropicalis [3]) [µg/mL] | MIC (Candida tropicalis [3]) [µg/mL] | IC50 (Aspergillus niger [4]) [µg/mL] | MIC (Aspergillus niger [4]) [µg/mL] | IC50 (Nakaseomyces glabratus [8]) [µg/mL] | MIC (Nakaseomyces glabratus [8]) [µg/mL] | IC50 (Candida albicans [10]) [µg/mL] | MIC (Candida albicans [10]) [µg/mL] | IC50 (Candida albicans [14]) [µg/mL] | MIC (Candida albicans [14]) [µg/mL] | SMILES | MFC (Nakaseomyces glabratus [2]) [µg/mL] | MFC (Candida albicans [6]) [µg/mL] | MFC (Candida albicans [7]) [µg/mL] | Activity [9] | MFC (Cryptococcus neoformans [11]) [µg/mL] | MFC (Aspergillus niger [12]) [µg/mL] | MFC (Candida tropicalis [13]) [µg/mL] | Activity (Candida albicans [15]) [%] | other results
3.77 (≈ 11.8 µM) | 8 (≈ 25.1 µM) | 5.87 (≈ 18.4 µM) | 16 (≈ 50.2 µM) | 1.25 (≈ 3.92 µM) | 2 (≈ 6.28 µM) | 1.63 (≈ 5.12 µM) | 2 (≈ 6.28 µM) | 1 (≈ 3.14 µM) | 2 (≈ 6.28 µM) | 1.55 (≈ 4.87 µM) | 4 (≈ 12.6 µM) | CNC1CCN(CC(C)Cc2ccc([Si](C)(C)C)cc2)CC1 (centres undefined) | 4 (≈ 12.6 µM) | 2 (≈ 6.28 µM) | 8 (≈ 25.1 µM) | Non-toxic | 8 (≈ 25.1 µM) | 64 (≈ 201 µM) | 16 (≈ 50.2 µM) |  | IC50 (HEK293): 9.81 µg/mL (≈ 30.8 µM); Activity [5]: Toxic
0.079 (≈ 0.247 µM) | 0.125 (≈ 0.391 µM) | 0.164 (≈ 0.513 µM) | 0.5 (≈ 1.56 µM) | 0.5 (≈ 1.56 µM) | 2 (≈ 6.26 µM) | 0.017 (≈ 0.0532 µM) | 0.125 (≈ 0.391 µM) | 0.25 (≈ 0.782 µM) | 0.5 (≈ 1.56 µM) | 0.043 (≈ 0.135 µM) | 0.125 (≈ 0.391 µM) | CC(Cc1ccc([Si](C)(C)C)cc1)CN1C[C@@H](C)O[C@@H](C)C1 (some centres undefined) | 2 (≈ 6.26 µM) | 1 (≈ 3.13 µM) | 0.5 (≈ 1.56 µM) | Non-toxic | 2 (≈ 6.26 µM) | 256 (≈ 801 µM) | 64 (≈ 200 µM) | 15.34 | Activity (Candida albicans [16]): 0.87%; Activity (Candida albicans [17]): 21.52%; Activity (Candida albicans [18]): 5.36%; Activity (Candida albicans [19]): 13.82%; Activity (Candida albicans [20]): 11.12%; remaining at 0.5 h [21]: 6.2%; Activity (Candida albicans [22]): 27.78%; Activity (Candida albicans [23]): 4.12%; Activity (Candida albicans [24]): 5.19%; Activity (Candida albicans [25]): 7.23%; Activity (Candida albicans [26]): 15.52%; Activity (Candida albicans [27]): 42.29%; remaining at 0.5 h [28]: 27.3%; Activity (Candida albicans [29]): 29.84%; hemolysis at 512 ug/ml [30]: 7%
0.031 (≈ 0.0976 µM) | 0.125 (≈ 0.394 µM) | 0.173 (≈ 0.545 µM) | 0.5 (≈ 1.57 µM) | 0.125 (≈ 0.394 µM) | 0.5 (≈ 1.57 µM) | 0.038 (≈ 0.12 µM) | 0.125 (≈ 0.394 µM) | 0.1 (≈ 0.315 µM) | 0.25 (≈ 0.787 µM) | 0.028 (≈ 0.0882 µM) | 1 (≈ 3.15 µM) | CCC(C)(C)c1ccc(CC(C)CN2C[C@@H](C)O[C@@H](C)C2)cc1 (some centres undefined) [AMOROLFINE] | 32 (≈ 101 µM) | 32 (≈ 101 µM) | 8 (≈ 25.2 µM) | Non-toxic | 64 (≈ 202 µM) | > 256 | > 256 | 0.44 | Activity (Candida albicans [31]): 15.81%; Activity (Candida albicans [17]): 22.04%; Activity (Candida albicans [18]): 12.26%; Activity (Candida albicans [19]): 17.08%; Activity (Candida albicans [20]): 6.13%; Activity (Candida albicans [22]): 12.03%; Activity (Candida albicans [23]): 5.71%; Activity (Candida albicans [32]): 32.13%; Activity (Candida albicans [24]): 11.56%; Activity (Candida albicans [33]): 15.28%; Activity (Candida albicans [26]): 30.16%; Activity (Candida albicans [27]): 11.11%; Activity (Candida albicans [29]): 8.26%
